According to ChEMBL document CHEMBL3352128, “Design, synthesis and biological evaluation of thienopyridinones as Chk1 inhibitors” (Bioorg Med Chem, 2014):
Active and inactive are the calls of the source. No cut-off for these calls is given here.

Columns and labels:
Homo sapiens [1] = species: Homo sapiens; experiment: Selectivity index, ratio of IC50 for CDK2/cyclinA (unknown origin) to IC50 for Chk1 (unknown origin)
[2] = molecular target: T1, Serine/threonine-protein kinase Chk1 (Homo sapiens, UniProt O14757); experiment: Inhibition of Chk1 (unknown origin) by luminescent ADP-Glo assay
T1 sequence (O14757 whole entry): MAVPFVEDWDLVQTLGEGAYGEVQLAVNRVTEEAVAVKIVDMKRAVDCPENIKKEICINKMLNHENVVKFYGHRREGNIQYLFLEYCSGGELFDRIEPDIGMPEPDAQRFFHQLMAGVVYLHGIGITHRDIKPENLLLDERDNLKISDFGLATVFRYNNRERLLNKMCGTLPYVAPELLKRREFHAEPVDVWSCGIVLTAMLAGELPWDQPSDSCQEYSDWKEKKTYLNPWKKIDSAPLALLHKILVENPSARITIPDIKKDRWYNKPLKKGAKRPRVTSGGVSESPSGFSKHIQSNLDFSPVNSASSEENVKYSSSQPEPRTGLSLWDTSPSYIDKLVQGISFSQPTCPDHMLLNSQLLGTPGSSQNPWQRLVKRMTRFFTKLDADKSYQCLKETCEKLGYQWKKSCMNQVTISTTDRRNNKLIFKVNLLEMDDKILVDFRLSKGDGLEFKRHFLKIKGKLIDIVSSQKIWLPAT

Homo sapiens [3] = species: Homo sapiens; experiment: Selectivity index, ratio of IC50 for Aurora A (unknown origin) to IC50 for Chk1 (unknown origin)
RPMI8266 [4] = experiment: Potentiation of melphalan-induced cytotoxicity against human […] cells at 100 nM after 72 hrs by MTS assay; type: functional, cell-based
In short: (§1)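 RPMI 8226 myeloma cells were seeded at 5 × 10³ cells per well in 100 µL. They were treated with Chk1 inhibitor at 100 nM, with melphalan (1, 3 and 10 µM), or with both, for 72 h. MTS was then added at 0.5 mg/mL final for 2–4 h to read growth.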

Protein kinase C (PKC) = experiment: Inhibition of PKC (unknown origin) by Z'-LYTETM kinase assay; design: species or system Homo sapiens
Aurora kinase A = molecular target: T2, Aurora kinase A (Homo sapiens, UniProt O14965); experiment: Inhibition of Aurora A (unknown origin) expressed in Escherichia coli by ZLYTETM assay
T2 sequence (O14965 whole entry): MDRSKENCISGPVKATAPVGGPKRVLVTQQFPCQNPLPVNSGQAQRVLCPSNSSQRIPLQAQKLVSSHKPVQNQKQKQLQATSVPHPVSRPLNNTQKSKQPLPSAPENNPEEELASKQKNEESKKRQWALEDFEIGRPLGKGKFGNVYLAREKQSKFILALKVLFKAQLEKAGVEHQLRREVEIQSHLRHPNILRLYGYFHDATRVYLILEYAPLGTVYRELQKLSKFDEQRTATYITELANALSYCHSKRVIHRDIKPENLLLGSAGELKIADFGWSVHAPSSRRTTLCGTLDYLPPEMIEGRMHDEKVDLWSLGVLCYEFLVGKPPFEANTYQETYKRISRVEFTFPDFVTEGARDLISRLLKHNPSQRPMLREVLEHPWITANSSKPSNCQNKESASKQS
In short: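 Z'-LYTE kinase assay. Aurora A was recombinant protein expressed in E. coli. Compounds were first tested at 1 µg/mL final. Those giving more than 40% inhibition were taken further, with IC50 reported.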

RPMI8266 [5] = experiment: Cytotoxicity against human […] cells at 100 nM after 72 hrs by MTS assay; type: functional, cell-based; in short: as §1
CDK2/Cyclin A2 = CDK2/Cyclin A2 (Homo sapiens, UniProt P24941); experiment: Inhibition of CDK2/cyclin A (unknown origin) by HTRF kinase assay; type: protein-complex assay
In short: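 CDK2/cyclin A was purchased enzyme, tested with an HTRF kinase assay kit. Compounds were first screened at 1 µg/mL final, and those giving more than 40% inhibition were taken forward to IC50.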

Homo sapiens [6] = species: Homo sapiens; experiment: Selectivity index, ratio of IC50 for PKC (unknown origin) to IC50 for Chk1 (unknown origin)

| SMILES | Ratio IC50 (Homo sapiens [1]) | IC50 [2] [nM] | Ratio IC50 (Homo sapiens [3]) | IC50 (Protein kinase C (PKC)) [nM] | IC50 (Aurora kinase A) [nM] | IC50 (CDK2/Cyclin A2) [nM] | Ratio IC50 (Homo sapiens [6]) | further results |
| --- | --- | --- | --- | --- | --- | --- | --- | --- |
| O=c1[nH]c2sc(Cl)cc2c(NC2CN3CCC2CC3)c1-c1nc2ccccc2[nH]1 (stereo not given) | 100 | 6.23 | > 20 | 2018.88 | > 10000 | 3190 | 100 | Activity (RPMI8266 [4]): Active; Activity (RPMI8266 [5]): inactive |
| O=c1[nH]c2sccc2c(NCCO)c1-c1nc2ccccc2[nH]1 | – | > 10000 | – | – | – | – | – | – |
| COc1ccc2[nH]c(-c3c(N[C@H]4CCCNC4)c4cc(Cl)sc4[nH]c3=O)nc2c1 | > 20 | 2.33 | > 20 | 204.48 | 328 | 393 | > 20 | Activity (RPMI8266 [4]): Active; Activity (RPMI8266 [5]): inactive |
| O=c1[nH]c2sccc2c(NC2CN3CCC2CC3)c1-c1nc2ccccc2[nH]1 (stereo not given) | 100 | 14 | > 20 | 1001.81 | > 10000 | 1630 | 100 | – |
| O=c1[nH]c2sccc2c(NC2CCNC2)c1-c1nc2ccccc2[nH]1 (stereo not given) | – | 47.5 | – | – | – | – | – | – |
| O=c1[nH]c2sc(Cl)cc2c(NC2CCCNC2)c1-c1nc2ccccc2[nH]1 (stereo not given) | > 20 | 4.05 | > 20 | 168.89 | 1050 | 334 | > 20 | Activity (RPMI8266 [4]): Active; Activity (RPMI8266 [5]): inactive |
| O=c1[nH]c2ccsc2c(NC2CCCNC2)c1-c1nc2ccccc2[nH]1 (stereo not given) | > 20 | 7.54 | > 20 | 814.06 | 202 | 256 | > 20 | – |
| O=c1[nH]c2sc(Cl)cc2c(NC2CCNC2)c1-c1nc2ccccc2[nH]1 (stereo not given) | – | 41 | – | – | – | – | – | – |
| O=c1[nH]c2sccc2c(NCC2CCNCC2)c1-c1nc2ccccc2[nH]1 | – | 116 | – | – | – | – | – | – |
| O=c1[nH]c2sccc2c(N2CCOCC2)c1-c1nc2ccccc2[nH]1 | – | > 10000 | – | – | – | – | – | – |
| O=c1[nH]c2sc(Cl)cc2c(N[C@H]2CCCNC2)c1-c1nc2ccccc2[nH]1 | – | 3.53 | – | – | – | – | – | – |
| O=c1[nH]c2sc(Br)cc2c(NC2CCNC2)c1-c1nc2ccccc2[nH]1 (stereo not given) | – | 15.3 | – | – | – | – | – | – |
| Cc1cc2c(NC3CCNC3)c(-c3nc4ccccc4[nH]3)c(=O)[nH]c2s1 (stereo not given) | – | 23.2 | – | – | – | – | – | – |
| NC(=O)Nc1cc(-c2cccc(F)c2)sc1C(=O)N[C@H]1CCCNC1 | – | – | – | – | – | – | – | Activity (RPMI8266 [4]): Active; Activity (RPMI8266 [5]): inactive |
| O=c1[nH]c2sccc2c(N[C@H]2CCCNC2)c1-c1nc2ccccc2[nH]1 | > 20 | 5.22 | > 20 | 522.51 | 495 | 852 | > 20 | – |
| Cc1cc2c(NC3CCCNC3)c(-c3nc4ccccc4[nH]3)c(=O)[nH]c2s1 (stereo not given) | – | 9.84 | – | – | – | – | – | – |
| COc1ccc2[nH]c(-c3c(NC4CN5CCC4CC5)c4cc(Cl)sc4[nH]c3=O)nc2c1 (stereo not given) | 100 | 5.36 | > 20 | 8186.03 | 1400 | 4300 | 100 | – |

Now from value to compound, other results behind:

| Ratio IC50 (Homo sapiens [1]) | IC50 [2] [nM] | Ratio IC50 (Homo sapiens [3]) | IC50 (Protein kinase C (PKC)) [nM] | IC50 (Aurora kinase A) [nM] | IC50 (CDK2/Cyclin A2) [nM] | Ratio IC50 (Homo sapiens [6]) | SMILES | further results |
| --- | --- | --- | --- | --- | --- | --- | --- | --- |
| – | > 10000 | – | – | – | – | – | NCCNc1c(-c2nc3ccccc3[nH]2)c(=O)[nH]c2sccc12 | – |
| > 20 | 4.83 | > 20 | 392.71 | 1590 | 246 | > 20 | O=c1[nH]c2sc(Br)cc2c(NC2CCCNC2)c1-c1nc2ccccc2[nH]1 (stereo not given) | – |
| – | > 10000 | – | – | – | – | – | CNCCNc1c(-c2nc3ccccc3[nH]2)c(=O)[nH]c2sccc12 | – |
| – | > 10000 | – | – | – | – | – | O=c1[nH]c2sccc2c(N2CCCCC2)c1-c1nc2ccccc2[nH]1 | – |
| – | 178 | – | – | – | – | – | CN(C)CCNc1c(-c2nc3ccccc3[nH]2)c(=O)[nH]c2sccc12 | – |
| – | 9.94 | – | – | – | – | – | O=c1[nH]c2sccc2c(NC2CCNCC2)c1-c1nc2ccccc2[nH]1 | – |
| – | > 10000 | – | – | – | – | – | O=c1[nH]c2sccc2c(NC2CCCCC2)c1-c1nc2ccccc2[nH]1 | – |
| – | 24.7 | – | – | – | – | – | O=c1[nH]c2ccsc2c(NC2CCNC2)c1-c1nc2ccccc2[nH]1 (stereo not given) | – |
| – | > 10000 | – | – | – | – | – | O=c1[nH]c2sccc2c(NCCN2CCOCC2)c1-c1nc2ccccc2[nH]1 | – |
| – | > 10000 | – | – | – | – | – | O=c1[nH]c2sccc2c(N2CCC(CO)CC2)c1-c1nc2ccccc2[nH]1 | – |
| – | > 10000 | – | – | – | – | – | COC(=O)CCNc1c(-c2nc3ccccc3[nH]2)c(=O)[nH]c2sccc12 | – |
| > 20 | 15.6 | > 20 | 695.85 | 791 | 849 | > 20 | O=c1[nH]c2sccc2c(NC2CCCNC2)c1-c1nc2ccccc2[nH]1 (stereo not given) | – |
